Data: article PMC10286277 (ACS Omega, 2023)

Columns and labels:
pUC19 DNA = assay: Hydrolytic DNA cleavage, gel electrophoresis without external agent or light; assay type: biochemical; details: 400 μM, control experiments
Method in brief: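 pUC19 DNA (200 ng) in 50 mM Tris–HCl, pH 8, was incubated with test compound (0–400 μM) in 10 μL for 2 h at 37 °C, with no added agent and no light. Controls used Cu(OAc)₂·H₂O, free ligand or imidazole, each at 400 μM. Samples were run on 1% agarose in TAE (pH 8.4) for 1.5 h at 60 V, stained with 0.5 μg/mL ethidium bromide and imaged under UV for conversion to nicked circular form.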

cervical cancer HeLa = assay: MTT cell viability assay; assay type: cell-based, human; details: 24 h
Method in brief: (§1)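 Cells were seeded at 2×10^4 per well, held overnight at 37 °C in humidified CO₂ and treated with test compound at […] for 24 h. MTT (0.5 mg/mL) was added for 4 h in the dark and then removed. Formazan was dissolved in DMSO and absorbance read at 570 nm.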

breast cancer MDA-MB-231 = assay: MTT cell viability assay; assay type: cell-based, human; details: MDA-MB-231, 24 h
Method in brief: as §1

Row | Molecule | DNA cleavage by starting materials alone (pUC19 DNA) | IC50 (cervical cancer HeLa) [µM] | sensitivity of cells in MTT cell viability assay (in words) (breast cancer MDA-MB-231)
1 | c1c[nH]cn1 [imidazole] | No cleavage was detected | – | –
2 | 2-(2-Hydroxyphenyl)benzothiazoline | No cleavage was detected | – | –
3 | N.N.[Cl][Pt][Cl] [cisplatin, reference compound] | – | 30.9 ± 0.45 | resistant
4 | CC(=O)[O-].CC(=O)[O-].O.[Cu+2] [Cu(OAc)2·H2O, copper(II) acetate monohydrate] | No cleavage was detected | – | –
